In brackets after ≈: the same amount, converted by molar mass.
Tests used:
[1] = Blood plasma protein binding in human treated with 100 mg of efavirenz administered every 4 hrs by ultrafiltration method; format: ADME, cell-free; settings: read-out: PPB (converted)
Method in brief: (§1)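 Ultrafiltration through 10-kDa membrane of 100 μl sample preincubated 1 h at 37°C, centrifuged at 37°C with filtrate collected every 15 min for 45 min and measured by UPLC-MS/MS. Free level at time zero back-extrapolated by linear regression. […]. For blood plasma, metabolites were spiked into blank plasma lots.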

[2] = system: Liver microsome; test: Drug metabolism in human liver microsomes assessed as formation of metabolites with retention time of 1.73 mins at 20 uM by UPLC-MS/MS analysis; format: ADME; settings: 104 s
Method in brief: (§2)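 Substrate at 20 μM with pooled human liver microsomes (1 mg/mL) in 100 mM potassium phosphate, pH 7.4. 5-min equilibration at 37°C, then NADPH regenerating system added, 60 min at 37°C. Stopped with acetonitrile, liquid–liquid extracted (hexane:ethyl acetate), and dihydroxylated products read by UPLC-MS/MS at MRM m/z 346 > 262.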

[3] = system: Liver microsome; test: Drug metabolism in human liver microsomes assessed as formation of metabolites with retention time of 1.92 mins at 20 uM by UPLC-MS/MS analysis; format: ADME; settings: 0.032 h; method in brief: as §2
[4] = Blood plasma concentration in human treated with 100 mg of efavirenz administered […] by UPLC-MS/MS analysis; format: ADME, cell-free
Method in brief: (§3)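 Patient samples (subjects on once-daily EFV regimen; paired plasma/CSF from 13 participants) extracted and total metabolite levels quantified by UPLC-MS/MS. Fluorinated EFV analog used as internal standard. MRM detection, calibrated linear 0.5–500 ng/ml. Values reported as median (IQR).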

[5] = Seminal plasma concentration in human treated with 100 mg of efavirenz administered every 4 hrs by UPLC-MS/MS analysis; format: ADME, cell-free; settings: male
[6] = biological target: T1, Cytochrome P450 2B6 (Homo sapiens, UniProt P20813); test: Drug metabolism of the compound assessed as CYP2B6 (unknown origin)-mediated formation of dihydroxylated metabolites with retention time of 1.56 mins at 5 uM by UPLC-MS/MS analysis; format: ADME; settings: 0.026 h
T1 sequence (P20813 whole entry): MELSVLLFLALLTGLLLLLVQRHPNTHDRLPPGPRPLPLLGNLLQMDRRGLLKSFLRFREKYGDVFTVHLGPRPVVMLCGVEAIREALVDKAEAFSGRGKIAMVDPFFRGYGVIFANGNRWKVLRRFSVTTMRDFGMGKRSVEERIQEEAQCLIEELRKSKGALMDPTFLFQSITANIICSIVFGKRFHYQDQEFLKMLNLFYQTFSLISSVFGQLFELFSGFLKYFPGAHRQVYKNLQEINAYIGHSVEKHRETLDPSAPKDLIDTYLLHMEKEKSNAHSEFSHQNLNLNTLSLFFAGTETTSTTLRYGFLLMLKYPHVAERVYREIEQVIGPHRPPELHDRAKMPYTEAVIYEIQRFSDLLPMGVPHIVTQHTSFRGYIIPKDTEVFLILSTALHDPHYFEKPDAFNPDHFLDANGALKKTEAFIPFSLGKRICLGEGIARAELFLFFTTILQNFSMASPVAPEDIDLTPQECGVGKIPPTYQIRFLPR
Method in brief: (§4)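 cDNA-expressed human CYPs (20 pmol/ml; panel 1A1–3A7) incubated with 5 μM substrate in 100 mM potassium phosphate, pH 7.4. 5-min equilibration at 37°C, then NADPH regenerating system, 60 min at 37°C. Acetonitrile stop, liquid–liquid extraction, UPLC-MS/MS detection of dihydroxylated products. Mean ± SD, n = 3.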

[7] = system: Liver microsome; test: Drug metabolism in human liver microsomes assessed as formation of dihydroxylated metabolites with retention time of 1.56 mins at 20 uM by UPLC-MS/MS analysis; format: ADME; settings: 0.026 h; method in brief: as §2
[8] = biological target: T2, Cytochrome P450 1A1 (Homo sapiens, UniProt P04798); test: Drug metabolism of the compound assessed as CYP1A1 (unknown origin)-mediated formation of dihydroxylated metabolites with retention time of 1.56 mins at 5 uM by UPLC-MS/MS analysis; format: ADME; settings: 0.026 h; method in brief: as §4
T2 sequence (P04798 whole entry): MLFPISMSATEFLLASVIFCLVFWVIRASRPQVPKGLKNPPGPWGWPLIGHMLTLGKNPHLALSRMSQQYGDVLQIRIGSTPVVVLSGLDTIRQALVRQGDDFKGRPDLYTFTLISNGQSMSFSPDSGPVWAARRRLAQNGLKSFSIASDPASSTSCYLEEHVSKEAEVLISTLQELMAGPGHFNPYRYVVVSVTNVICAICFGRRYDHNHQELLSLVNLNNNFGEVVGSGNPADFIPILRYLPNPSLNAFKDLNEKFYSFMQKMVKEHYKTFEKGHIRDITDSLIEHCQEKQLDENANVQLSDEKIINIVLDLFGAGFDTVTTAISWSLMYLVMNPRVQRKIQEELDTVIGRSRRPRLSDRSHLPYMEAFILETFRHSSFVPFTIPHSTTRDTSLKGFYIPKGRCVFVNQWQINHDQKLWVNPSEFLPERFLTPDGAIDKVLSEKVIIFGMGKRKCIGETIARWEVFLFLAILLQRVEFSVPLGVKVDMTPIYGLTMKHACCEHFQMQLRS

[9] = biological target: T1, Cytochrome P450 2B6; test: Drug metabolism of the compound assessed as CYP2B6 (unknown origin)-mediated formation of metabolites with retention time of 1.92 mins at 5 uM by UPLC-MS/MS analysis; format: ADME; settings: 0.032 h; method in brief: as §4
[10] = Ratio of drug level in seminal plasma to blood plasma in human at 100 mg administered every 4 hrs by UPLC-MS/MS analysis; format: ADME, cell-free; settings: male
[11] = system: Human immunodeficiency virus 1; test: Antiviral activity against HIV1 expressing Env-green fluorescent fusion protein infected in PBMC assessed as inhibition of viral activity after 72 hrs by flow cytometry analysis; format: functional, organism-based; settings: Human immunodeficiency virus 1, 72 h
Method in brief: (§5)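 Activated CD4+ T cells from PBMCs (PHA 0.5 μg/ml, IL-2 100 U/ml, 3 days, 37°C) seeded at 1 × 10^5/well in RPMI + 50% FBS with IL-2. Compound in DMSO (<0.1%) added 3 h before spinoculation with single-round HIV-1 Env-GFP reporter virus. GFP read by flow cytometry after 72 h. Infectivity is fraction unaffected relative to virus-only and no-virus controls.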

[12] = biological target: T2, Cytochrome P450 1A1; test: Drug metabolism of the compound assessed as CYP1A1 (unknown origin)-mediated formation of dihydroxylated metabolites with retention time of 1.73 mins at 5 uM by UPLC-MS/MS analysis; format: ADME; settings: 104 s; method in brief: as §4
[13] = Fraction unbound in human seminal plasma treated with 100 mg of efavirenz administered every 4 hrs by ultrafiltration method; format: ADME; method in brief: as §1
[14] = Seminal plasma protein binding in human treated with 100 mg of efavirenz administered every 4 hrs by ultrafiltration method; format: ADME, cell-free; settings: male, read-out: PPB (converted); method in brief: as §1
[15] = Drug level in human cerebrospinal fluid treated with 100 mg of efavirenz administered […] by UPLC-MS/MS analysis; format: ADME, tissue-based; settings: read-out: Drug uptake; method in brief: as §3
[16] = biological target: T1, Cytochrome P450 2B6; test: Drug metabolism of the compound assessed as CYP2B6 (unknown origin)-mediated formation of dihydroxylated metabolites with retention time of 1.73 mins at 5 uM by UPLC-MS/MS analysis; format: ADME; settings: 104 s; method in brief: as §4
[17] = biological target: T3, Cytochrome P450 2C8 (Homo sapiens, UniProt P10632); test: Drug metabolism of the compound assessed as CYP2C8 (unknown origin)-mediated formation of dihydroxylated metabolites with retention time of 1.92 mins at 5 uM by UPLC-MS/MS analysis; format: ADME; settings: 0.032 h; method in brief: as §4
T3 sequence (P10632 whole entry): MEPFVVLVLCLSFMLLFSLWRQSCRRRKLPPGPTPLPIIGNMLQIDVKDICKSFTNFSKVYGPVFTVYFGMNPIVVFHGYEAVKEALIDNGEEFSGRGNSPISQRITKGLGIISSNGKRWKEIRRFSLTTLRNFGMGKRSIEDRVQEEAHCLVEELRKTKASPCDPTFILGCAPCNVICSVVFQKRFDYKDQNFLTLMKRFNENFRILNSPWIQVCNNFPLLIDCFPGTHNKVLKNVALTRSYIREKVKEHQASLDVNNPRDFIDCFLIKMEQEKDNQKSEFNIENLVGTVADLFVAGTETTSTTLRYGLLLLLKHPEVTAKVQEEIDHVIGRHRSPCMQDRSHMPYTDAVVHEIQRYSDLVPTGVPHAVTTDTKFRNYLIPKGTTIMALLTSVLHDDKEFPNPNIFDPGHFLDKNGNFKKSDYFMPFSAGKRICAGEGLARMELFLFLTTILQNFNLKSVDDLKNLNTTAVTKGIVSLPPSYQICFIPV

[18] = Ratio of drug level in seminal plasma to blood plasma in human treated with 100 mg of efavirenz administered every 4 hrs by UPLC-MS/MS analysis; format: ADME, cell-free; settings: male
[19] = system: Plasma; test: Drug metabolism in human seminal plasma assessed as retention time treated with 100 mg of efavirenz administered every 4 hrs by UPLC-MS/MS analysis; format: ADME, cell-free
[20] = system: Plasma; test: Drug metabolism in human seminal plasma assessed as retention time of dihydroxylated metabolites treated with 100 mg of efavirenz administered every 4 hrs by UPLC-MS/MS analysis; format: ADME, cell-free
[21] = system: Plasma; test: Total seminal plasma concentration in human; format: ADME, cell-free
[22] = system: Plasma; test: Drug metabolism in human blood plasma assessed as formation of N- and O-linked glucuronidated metabolite at 100 mg administered every 4 hrs by UPLC-MS/MS analysis; format: ADME, cell-free
[23] = Drug level in human cerebrospinal fluid; format: ADME, tissue-based; method in brief: as §3
[24] = Seminal plasma protein binding in human at 100 mg administered every 4 hrs by ultrafiltration method; format: ADME, cell-free; method in brief: as §1
[25] = system: Human immunodeficiency virus 1; test: Antiviral activity against HIV1; format: functional, organism-based; method in brief: as §5
[26] = Blood plasma protein binding in human at 100 mg administered every 4 hrs by ultrafiltration method; format: ADME, cell-free; settings: read-out: PPB (converted); method in brief: as §1
[27] = system: Plasma; test: Total blood plasma concentration in human; format: ADME, cell-free
[28] = Drug metabolism in human seminal plasma assessed as formation of N- and O-linked glucuronidated metabolite at 100 mg administered every 4 hrs by UPLC-MS/MS analysis; format: ADME, cell-free

Structure (SMILES) | fraction unbound at 4 h [1] | Drug metabolism [3] | concentration [4] | concentration at 4 h [5] | Drug metabolism [9] | IC50 [11] | Cp(f) [13] | fraction unbound at 4 h [14] | concentration [15] | Drug metabolism [17] | Kp at 4 h [18] | also measured
O=C1Nc2c(O)cc(Cl)cc2[C@@](C#CC2CC2)(C(F)(F)F)O1 | 0.0003 | metabolite_detected | 314 ng/mL | 358 ng/mL | metabolite_detected | 0.0422 µg/mL (≈ 0.127 µM) | 10.16 ng/mL | 0.038 | 3.37 ng/mL | – | – | Drug metabolism [2]: metabolite_detected; Drug metabolism [6]: metabolite_detected; Drug metabolism [7]: metabolite_detected; Drug metabolism [8]: metabolite_detected; Kp at 4 h [10]: 145; Drug metabolism [12]: metabolite_detected; Drug metabolism [16]: metabolite_detected
O=C1Nc2cc(O)c(Cl)cc2[C@@](C#CC2CC2)(C(F)(F)F)O1 | 0.0038 | metabolite_detected | 8.84 ng/mL | 10.2 ng/mL | metabolite_detected | 0.0447 µg/mL (≈ 0.135 µM) | 6.55 ng/mL | 0.619 | – | metabolite_detected | 188 | –
O=C1Nc2c(O)cc(Cl)cc2[C@@](C#CC2(O)CC2)(C(F)(F)F)O1 | 0.0039 | – | 5.63 ng/mL | 5.43 ng/mL | – | 2.24 µg/mL (≈ 6.44 µM) | 4.04 ng/mL | 0.846 | 0.375 ng/mL | – | 209 | Retention_time [19]: 1.56 min; Retention time [20]: 1.56 min
O=C1Nc2ccc(Cl)cc2[C@@](C#CC2CC2)(C(F)(F)F)O1 [EFAVIRENZ] | – | metabolite_detected | – | – | metabolite_detected | 0.00036 µg/mL (≈ 0.00114 µM) | – | – | – | metabolite_detected | – | Cp [21]: 95 ng/mL; Drug metabolism [22]: metabolite_detected; Drug uptake [23]: 19 ng/mL; PPB [24]: 95.1%; IC50 [25]: 0.00051 µg/mL (≈ 0.00162 µM); fraction unbound at 4 h [26]: 0.0018; Cp [27]: 2170 ng/mL; Drug metabolism [28]: metabolite_detected
